Source: ChEMBL document CHEMBL1157620, “1-(Aryl)-6-[alkoxyalkyl]-3-azabicyclo[3.1.0]hexanes and 6-(aryl)-6-[alkoxyalkyl]-3-azabicyclo[3.1.0]hexanes: a new series of potent and selective triple reuptake inhibitors” (J Med Chem, 2010)

Columns and labels:
[1] = Half life in rat; assay type: ADME, organism-based; details: in vivo
[2] = target: T1, Voltage-gated inwardly rectifying potassium channel KCNH2 (Homo sapiens, UniProt Q12809); assay: Inhibition of human ERG assessed as blockade of channel current by electrophysiology assay
[3] = target: T1, Voltage-gated inwardly rectifying potassium channel KCNH2; assay: Displacement of [3H][…] from human ERG by scintillation proximity assay
In short: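 SPA-format [³H]dofetilide binding to hERG, with bound signal read on a plate imager. The value is reported as a binding pKi.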

[4] = target: Sodium-dependent dopamine transporter (Rattus norvegicus, UniProt P23977); assay: Displacement of [N-methyl-3H]WIN-35428 from rat striatum DAT by filtration binding assay
In short: (§1)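 Native brain tissue filtration binding, run as for the recombinant transporters. SERT on rat or mouse cortex (20 and 7 μg protein/well respectively). NET on rat hippocampus (40 μg/well). DAT on rat striatum (20 μg/well).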

[5] = Fraction unbound in rat brain; assay type: ADME, tissue-based; details: brain
[6] = target: 5-hydroxytryptamine receptor 2A (Homo sapiens, UniProt P28223); assay: Inhibition of 5HT2A receptor
Transporter = Transporter (Rattus norvegicus, UniProt Q63380); assay: Displacement of [N-methyl-3H]nisoxetine from rat hippocampus NET by filtration binding assay; assay type: tissue-based; in short: as §1
[7] = target: Alpha-1A adrenergic receptor (Homo sapiens, UniProt P35348); assay: Inhibition of adrenergic alpha1A receptor
[8] = Blood clearance in rat; assay type: ADME, organism-based
[9] = target: Sodium-dependent serotonin transporter (Rattus norvegicus, UniProt P31652); assay: Displacement of [3H]citalopram from rat cortex SERT by filtration binding assay; in short: as §1
[10] = Bioavailability in rat; assay type: ADME, organism-based; details: in vivo
[11] = Ratio of drug level in brain to blood in rat; assay type: ADME, tissue-based; details: read-out: BBR
Liver microsomes [12] = assay: Intrinsic clearance in human liver microsomes assessed per gram of protein at 0.5 uM after 30 mins by HPLC-MS/MS analysis; assay type: ADME, Microsome; details: microsomes, 0.5 h, 0.5 µM
In short: (§2)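 Compound at 0.5 μM with rat or human liver microsomes (0.5 mg protein/mL), 50 mM phosphate, pH 7.4, 37 °C, started with NADPH. Sampled at 0-30 min, acetonitrile quench, HPLC-MS/MS. CLi from first-order elimination constant, scaled assuming 52.5 mg microsomal protein/g.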

[13] = target: Muscarinic acetylcholine receptor M3 (Homo sapiens, UniProt P20309); assay: Inhibition of muscarinic M3 receptor
[14] = target: Sodium-dependent serotonin transporter (Mus musculus, UniProt Q60857); assay: Displacement of [3H]citalopram from mouse cortex SERT by filtration binding assay; in short: as §1
Cytochrome P450 3A4 = Cytochrome P450 3A4 (Homo sapiens, UniProt P08684); assay: Inhibition of human CYP3A4 by fluorescence assay
[15] = target: T2, Sodium-dependent noradrenaline transporter (Homo sapiens, UniProt P23975); assay: Inhibition of [3H]noradrenalin reuptake at human NET expressed in LLCPK cells by scintillation proximity assay; assay type: cell-based
In short: (§3)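 Uptake-SPA on stably transfected LLCPK cells in HEPES buffer, pH 7.4. SERT: 25000 cells/well, 1.5 mg/mL beads, 35 nM [3H]serotonin. NET: 50000 cells/well, 1.5 mg/mL beads, 45 nM [3H]noradrenalin. DAT: 75000 cells/well, 2 mg/mL beads, 75 nM [3H]dopamine. Concentrations are those of the substrate addition. 1 h at room temperature; 4-parameter fit.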

[16] = target: Muscarinic acetylcholine receptor M4 (Homo sapiens, UniProt P08173); assay: Inhibition of muscarinic M4 receptor
[17] = target: Muscarinic acetylcholine receptor M5 (Homo sapiens, UniProt P08912); assay: Inhibition of muscarinic M5 receptor
Cytochrome P450 1A2 = target: T3, Cytochrome P450 1A2 (Homo sapiens, UniProt P05177); assay: Inhibition of human CYP1A2 by fluorescence assay; assay type: ADME
T3 sequence (P05177 whole entry): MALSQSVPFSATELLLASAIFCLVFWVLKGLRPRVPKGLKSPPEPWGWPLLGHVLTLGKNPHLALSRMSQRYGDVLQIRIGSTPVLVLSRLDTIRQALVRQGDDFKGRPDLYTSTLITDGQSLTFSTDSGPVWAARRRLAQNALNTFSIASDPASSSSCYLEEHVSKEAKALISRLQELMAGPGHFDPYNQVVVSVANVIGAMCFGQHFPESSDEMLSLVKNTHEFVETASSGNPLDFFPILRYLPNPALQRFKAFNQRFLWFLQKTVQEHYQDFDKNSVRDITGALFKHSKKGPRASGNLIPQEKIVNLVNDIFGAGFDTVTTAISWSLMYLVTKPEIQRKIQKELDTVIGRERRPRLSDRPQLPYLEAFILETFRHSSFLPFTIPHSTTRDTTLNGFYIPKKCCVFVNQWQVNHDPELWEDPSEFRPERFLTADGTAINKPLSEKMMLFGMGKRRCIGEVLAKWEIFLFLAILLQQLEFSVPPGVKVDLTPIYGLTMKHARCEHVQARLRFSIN
In short: (§4)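 Recombinant human P450 bactosomes (0.1 mg/mL) in 50 mM phosphate, pH 7.4. Test compound at 0.1-10 μM, preincubated 10 min at 37 °C with fluorogenic substrate: ethoxyresorufin 0.5 μM (1A2), FCA 50 μM (2C9), BMC 10 μM (2C19), MMC 10 μM (2D6).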

[18] = Volume of distribution in rat; assay type: ADME, organism-based; details: in vivo
Histamine H1 receptor = Histamine H1 receptor (Homo sapiens, UniProt P35367); assay: Inhibition of histamine H1 receptor
Liver microsomes [19] = assay: Intrinsic clearance in rat liver microsomes assessed per gram of protein at 0.5 uM after 30 mins by HPLC-MS/MS analysis; assay type: ADME, Microsome; details: microsomes, 0.5 h, 0.5 µM; in short: as §2
[20] = target: Muscarinic acetylcholine receptor M1 (Homo sapiens, UniProt P11229); assay: Inhibition of muscarinic M1 receptor
[21] = target: T4, Sodium-dependent dopamine transporter (Homo sapiens, UniProt Q01959); assay: Inhibition of [3H]dopamine reuptake at human DAT expressed in LLCPK cells by scintillation proximity assay; assay type: cell-based; in short: as §3
[22] = target: T2, Sodium-dependent noradrenaline transporter; assay: Displacement of [3H]nisoxetine from human recombinant NET expressed in BacMam virus-transduced cells by scintillation proximity assay; assay type: cell-based
In short: (§5)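 BacMam-transduced membranes in SPA format. SERT: 1 mg/mL beads, 6 μg/mL membranes, 3 nM [3H]citalopram. NET: 2 mg/mL beads, 40 μg/mL membranes, 10 nM [3H]nisoxetine. Incubated overnight at room temperature; pKi from pIC50 by Cheng-Prusoff.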

[23] = target: T5, Sodium-dependent serotonin transporter (Homo sapiens, UniProt P31645); assay: Displacement of [3H]citalopram from human recombinant SERT expressed in BacMam virus-transduced cells by scintillation proximity assay; assay type: cell-based; in short: as §5
Cytochrome P450 2C19 = Cytochrome P450 2C19 (Homo sapiens, UniProt P33261); assay: Inhibition of human CYP2C19 by fluorescence assay; assay type: ADME; in short: as §4
Cytochrome P450 2C9 = Cytochrome P450 2C9 (Homo sapiens, UniProt P11712); assay: Inhibition of human CYP2C9 by fluorescence assay; assay type: ADME; in short: as §4
[24] = target: Muscarinic acetylcholine receptor M2 (Homo sapiens, UniProt P08172); assay: Inhibition of muscarinic M2 receptor
Cytochrome P450 2D6 = Cytochrome P450 2D6 (Homo sapiens, UniProt P10635); assay: Inhibition of human […] by fluorescence assay; assay type: ADME; in short: as §4
[25] = target: T5, Sodium-dependent serotonin transporter; assay: Inhibition of [3H]serotonin reuptake at human SERT expressed in LLCPK cells by scintillation proximity assay; assay type: cell-based; in short: as §3
[26] = target: T4, Sodium-dependent dopamine transporter; assay: Displacement of [3H]WIN-35428 from human recombinant DAT expressed in BacMam virus-transduced cells by scintillation proximity assay; assay type: cell-based

T5 sequence (P31645 whole entry): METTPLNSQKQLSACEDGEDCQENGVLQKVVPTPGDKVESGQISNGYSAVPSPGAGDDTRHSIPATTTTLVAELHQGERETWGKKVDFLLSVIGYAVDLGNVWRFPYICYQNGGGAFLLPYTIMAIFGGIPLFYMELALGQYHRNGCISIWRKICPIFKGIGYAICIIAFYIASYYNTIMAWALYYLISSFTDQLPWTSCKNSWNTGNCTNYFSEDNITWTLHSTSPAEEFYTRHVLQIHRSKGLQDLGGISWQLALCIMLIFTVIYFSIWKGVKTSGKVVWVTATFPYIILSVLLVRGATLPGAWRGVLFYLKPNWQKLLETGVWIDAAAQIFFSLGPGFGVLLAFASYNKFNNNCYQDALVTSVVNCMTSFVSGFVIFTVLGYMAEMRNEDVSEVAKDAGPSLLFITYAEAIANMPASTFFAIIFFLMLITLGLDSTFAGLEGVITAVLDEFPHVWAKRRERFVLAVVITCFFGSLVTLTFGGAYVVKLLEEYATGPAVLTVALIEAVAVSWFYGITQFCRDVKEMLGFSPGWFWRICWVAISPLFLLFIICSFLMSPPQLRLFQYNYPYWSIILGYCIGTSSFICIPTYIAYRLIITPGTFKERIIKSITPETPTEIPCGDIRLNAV
T1 sequence (Q12809 whole entry): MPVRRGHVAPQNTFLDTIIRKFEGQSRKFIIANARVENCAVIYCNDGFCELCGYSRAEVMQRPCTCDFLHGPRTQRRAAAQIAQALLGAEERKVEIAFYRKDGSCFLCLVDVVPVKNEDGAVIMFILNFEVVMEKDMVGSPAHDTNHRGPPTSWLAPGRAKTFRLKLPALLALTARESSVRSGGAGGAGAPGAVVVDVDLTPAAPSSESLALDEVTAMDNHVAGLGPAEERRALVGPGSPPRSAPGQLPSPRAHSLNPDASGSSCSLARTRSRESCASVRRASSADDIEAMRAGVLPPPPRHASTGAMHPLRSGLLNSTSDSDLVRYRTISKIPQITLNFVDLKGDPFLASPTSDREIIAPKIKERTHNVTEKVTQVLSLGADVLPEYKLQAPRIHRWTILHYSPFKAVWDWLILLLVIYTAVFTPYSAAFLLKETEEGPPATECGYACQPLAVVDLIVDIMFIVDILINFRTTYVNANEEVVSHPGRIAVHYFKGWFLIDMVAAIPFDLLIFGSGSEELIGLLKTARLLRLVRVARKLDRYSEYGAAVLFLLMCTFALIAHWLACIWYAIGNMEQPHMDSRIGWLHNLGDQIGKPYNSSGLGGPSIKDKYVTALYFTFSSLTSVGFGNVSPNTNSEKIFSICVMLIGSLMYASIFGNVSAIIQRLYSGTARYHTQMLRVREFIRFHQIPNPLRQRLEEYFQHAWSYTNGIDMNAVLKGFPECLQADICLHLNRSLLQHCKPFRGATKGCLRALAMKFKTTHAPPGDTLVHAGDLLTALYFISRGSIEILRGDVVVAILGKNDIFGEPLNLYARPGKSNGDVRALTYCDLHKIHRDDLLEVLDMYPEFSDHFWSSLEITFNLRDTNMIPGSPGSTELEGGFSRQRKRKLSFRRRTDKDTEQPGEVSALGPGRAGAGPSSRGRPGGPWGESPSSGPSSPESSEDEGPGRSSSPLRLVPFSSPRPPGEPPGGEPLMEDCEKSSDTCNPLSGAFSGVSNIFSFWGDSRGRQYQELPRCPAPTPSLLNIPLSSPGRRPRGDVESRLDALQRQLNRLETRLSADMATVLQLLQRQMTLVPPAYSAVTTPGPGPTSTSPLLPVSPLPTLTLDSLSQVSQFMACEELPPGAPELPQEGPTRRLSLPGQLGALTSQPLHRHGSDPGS
T4 sequence (Q01959 whole entry): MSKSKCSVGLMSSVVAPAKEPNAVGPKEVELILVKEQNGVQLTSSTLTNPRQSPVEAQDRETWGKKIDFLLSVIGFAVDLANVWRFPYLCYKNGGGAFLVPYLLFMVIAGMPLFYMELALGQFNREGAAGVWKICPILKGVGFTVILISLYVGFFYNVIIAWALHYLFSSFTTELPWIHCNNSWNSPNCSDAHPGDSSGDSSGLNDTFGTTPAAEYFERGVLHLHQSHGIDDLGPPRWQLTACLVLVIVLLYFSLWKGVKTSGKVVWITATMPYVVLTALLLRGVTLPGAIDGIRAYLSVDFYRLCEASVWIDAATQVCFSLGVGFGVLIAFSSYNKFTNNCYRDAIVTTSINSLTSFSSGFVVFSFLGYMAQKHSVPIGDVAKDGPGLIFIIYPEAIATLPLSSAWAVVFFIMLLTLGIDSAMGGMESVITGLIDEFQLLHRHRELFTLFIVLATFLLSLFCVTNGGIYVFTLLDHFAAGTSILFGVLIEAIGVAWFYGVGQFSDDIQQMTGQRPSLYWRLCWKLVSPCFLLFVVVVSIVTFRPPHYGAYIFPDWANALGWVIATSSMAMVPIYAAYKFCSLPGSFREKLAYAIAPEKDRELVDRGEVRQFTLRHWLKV
T2 sequence (P23975 whole entry): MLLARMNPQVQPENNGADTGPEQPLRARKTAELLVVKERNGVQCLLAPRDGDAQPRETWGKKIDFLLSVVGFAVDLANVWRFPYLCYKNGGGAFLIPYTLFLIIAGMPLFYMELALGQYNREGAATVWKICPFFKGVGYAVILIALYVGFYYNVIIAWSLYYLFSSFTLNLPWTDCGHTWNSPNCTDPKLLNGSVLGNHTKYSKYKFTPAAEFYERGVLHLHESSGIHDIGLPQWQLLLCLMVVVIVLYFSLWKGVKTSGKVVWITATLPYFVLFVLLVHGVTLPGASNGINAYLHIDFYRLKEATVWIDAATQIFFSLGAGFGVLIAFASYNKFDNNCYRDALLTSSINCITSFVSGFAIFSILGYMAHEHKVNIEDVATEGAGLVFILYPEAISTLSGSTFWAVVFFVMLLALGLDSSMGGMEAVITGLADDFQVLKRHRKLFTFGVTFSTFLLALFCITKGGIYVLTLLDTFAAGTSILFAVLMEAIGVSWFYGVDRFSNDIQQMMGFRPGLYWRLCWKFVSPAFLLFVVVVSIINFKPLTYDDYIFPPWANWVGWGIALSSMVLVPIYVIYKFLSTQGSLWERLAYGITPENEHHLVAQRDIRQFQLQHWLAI
Muscarinic acetylcholine receptor M5, sequence (P08912 whole entry): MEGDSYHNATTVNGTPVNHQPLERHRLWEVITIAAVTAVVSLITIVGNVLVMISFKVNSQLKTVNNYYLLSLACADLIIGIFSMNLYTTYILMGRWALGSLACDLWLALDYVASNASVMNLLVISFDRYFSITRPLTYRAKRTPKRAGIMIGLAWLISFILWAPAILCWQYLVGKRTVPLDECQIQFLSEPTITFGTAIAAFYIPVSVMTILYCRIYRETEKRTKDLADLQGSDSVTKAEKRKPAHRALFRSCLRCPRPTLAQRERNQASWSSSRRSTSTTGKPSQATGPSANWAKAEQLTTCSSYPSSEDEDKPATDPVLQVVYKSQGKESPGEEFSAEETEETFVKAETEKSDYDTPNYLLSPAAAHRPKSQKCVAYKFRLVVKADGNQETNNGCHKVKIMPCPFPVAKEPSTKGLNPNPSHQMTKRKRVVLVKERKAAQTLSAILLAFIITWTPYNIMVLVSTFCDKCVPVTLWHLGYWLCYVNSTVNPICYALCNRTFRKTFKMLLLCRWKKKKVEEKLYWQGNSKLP
Histamine H1 receptor, sequence (P35367 whole entry): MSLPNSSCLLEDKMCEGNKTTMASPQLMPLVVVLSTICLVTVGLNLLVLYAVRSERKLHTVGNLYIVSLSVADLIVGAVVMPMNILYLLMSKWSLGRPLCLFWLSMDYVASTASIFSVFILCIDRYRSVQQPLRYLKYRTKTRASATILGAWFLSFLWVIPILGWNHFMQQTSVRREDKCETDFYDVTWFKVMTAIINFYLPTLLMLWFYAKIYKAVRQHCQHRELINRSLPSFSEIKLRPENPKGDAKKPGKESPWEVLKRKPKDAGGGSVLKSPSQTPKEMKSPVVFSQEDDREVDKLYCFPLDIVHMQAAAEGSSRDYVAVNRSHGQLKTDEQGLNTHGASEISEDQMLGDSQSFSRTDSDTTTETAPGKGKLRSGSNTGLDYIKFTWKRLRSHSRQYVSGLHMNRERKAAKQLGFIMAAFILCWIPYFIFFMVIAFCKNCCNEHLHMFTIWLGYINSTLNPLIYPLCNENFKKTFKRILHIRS
Muscarinic acetylcholine receptor M3, sequence (P20309 whole entry): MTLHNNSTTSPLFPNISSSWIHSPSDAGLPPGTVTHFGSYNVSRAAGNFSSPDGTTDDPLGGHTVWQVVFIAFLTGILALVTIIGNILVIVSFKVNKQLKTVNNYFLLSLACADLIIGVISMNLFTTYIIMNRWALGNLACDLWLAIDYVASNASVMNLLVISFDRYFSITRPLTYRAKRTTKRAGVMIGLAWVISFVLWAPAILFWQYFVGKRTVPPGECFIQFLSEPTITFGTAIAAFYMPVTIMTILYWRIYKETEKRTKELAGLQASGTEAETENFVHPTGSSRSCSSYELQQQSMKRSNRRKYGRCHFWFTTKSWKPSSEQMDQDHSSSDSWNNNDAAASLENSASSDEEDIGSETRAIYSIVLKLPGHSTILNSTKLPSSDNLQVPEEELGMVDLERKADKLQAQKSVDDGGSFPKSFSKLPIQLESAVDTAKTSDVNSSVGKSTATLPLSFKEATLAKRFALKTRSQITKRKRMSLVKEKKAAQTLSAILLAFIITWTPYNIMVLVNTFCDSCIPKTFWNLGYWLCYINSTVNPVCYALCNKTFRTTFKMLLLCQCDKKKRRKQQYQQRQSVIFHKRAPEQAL

Molecule `CCOC[C@H]1[C@@H]2CNC[C@@]21c1ccc(Cl)c(Cl)c1` has a half-life [1] of 1.2 h, an IC50 [2] of 4200 nM and a Ki [3] of 12600 nM. The Ki [4] was 13.5 nM, the fraction unbound [5] was 0.014 and the Ki [6] was 158 nM. The Ki (Transporter) was 0.135 nM, the Ki [7] was 200 nM and the clearance [8] was 18 mL/min/kg. For the same molecule, the Ki [9] was 0.676 nM, the bioavailability [10] was 61% and the Kp [11] was 4.6. For the same molecule, the CL (Liver microsomes [12]) was 1.2 mL/min/g, the Ki [13] was 63.1 nM and the Ki [14] was 0.851 nM. It also gave an IC50 (Cytochrome P450 3A4) of over 9000 nM, an IC50 [15] of 0.158 nM and a Ki [16] of 251 nM. The Ki [17] was 100 nM, the IC50 (Cytochrome P450 1A2) was over 9000 nM and the Vd [18] was 1.4 L/kg. It also gave a Ki (Histamine H1 receptor) of 1000 nM, a CL (Liver microsomes [19]) of 1.3 mL/min/g and a Ki [20] of 158 nM. It also gave an IC50 [21] of 5.01 nM, a Ki [22] of 0.501 nM and a Ki [23] of 0.158 nM. For the same molecule, the IC50 (Cytochrome P450 2C19) was over 9000 nM, the IC50 (Cytochrome P450 2C9) was over 9000 nM and the Ki [24] was 200 nM. The IC50 (Cytochrome P450 2D6) was 4000 nM, the IC50 [25] was 1.26 nM and the Ki [26] was 7.94 nM.
